Results on two compounds are retold here after ChEMBL document CHEMBL1687813 (Antimicrob Agents Chemother, 2010).

The target in test [1] is T1, Nicotinamidase/pyrazinamidase (Mycolicibacterium smegmatis) (UniProt Q9ZHK8).
T1 sequence (whole entry): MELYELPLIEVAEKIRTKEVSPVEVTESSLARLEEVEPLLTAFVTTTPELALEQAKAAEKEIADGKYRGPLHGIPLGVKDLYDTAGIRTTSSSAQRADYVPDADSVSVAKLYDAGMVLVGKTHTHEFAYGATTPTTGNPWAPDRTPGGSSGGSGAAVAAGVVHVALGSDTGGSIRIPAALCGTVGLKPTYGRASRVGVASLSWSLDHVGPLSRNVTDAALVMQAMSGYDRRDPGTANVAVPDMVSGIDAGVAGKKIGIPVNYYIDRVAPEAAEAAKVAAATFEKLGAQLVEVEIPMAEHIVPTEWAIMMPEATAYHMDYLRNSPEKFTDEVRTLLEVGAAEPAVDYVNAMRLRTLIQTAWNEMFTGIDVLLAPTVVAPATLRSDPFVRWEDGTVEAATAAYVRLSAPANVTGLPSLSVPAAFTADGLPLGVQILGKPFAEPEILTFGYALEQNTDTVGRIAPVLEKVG
Nature of the test: Activity of PzaA in Mycobacterium smegmatis mc22612 assessed as compound turnover per ml of microbial cells after 30 mins by […] analysis.

The test system of test [2] is Mycolicibacterium smegmatis. Nature of the test: Antimicrobial activity against Mycobacterium smegmatis mc27034 harboring deltaMSMEG_1090 from Mycobacterium smegmatis mc27031 after 48 hrs by broth microdilution method. It is filed as functional. To be noted: mc27034, 48 h. In outline:
(§1)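 Broth MIC: exponentially growing cells were diluted to 10^6 CFU/ml in supplemented 7H9 across a range of PZA or 5-Cl PZA concentrations. Medium was adjusted to pH 5.2 where indicated. Cultures were incubated 2 days at 37°C. The MIC is the lowest concentration preventing visible growth. Plasmid-borne amidases were induced with 50 ng/ml anhydrotetracycline.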

Test [3] concerns the target T1, Nicotinamidase/pyrazinamidase (Mycolicibacterium smegmatis). Nature of the test: Activity of PzaA in Mycobacterium smegmatis mc27034 assessed as compound turnover per ml of microbial cells after 30 mins by […] analysis. In outline: (§2)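 Whole-cell colorimetric amidase assay: log-phase cells were pelleted and resuspended in sterile water with 0.05% tyloxapol. Substrate (PZA or 5-Cl PZA) was added to 2 mM at 37°C with shaking and sampled at intervals. Clarified aliquots received ferrous ammonium sulfate (20 mM final), stood 30 min at 4°C, were re-spun, and were read at OD468. Extinction coefficients were 0.68 (PA) and 0.47 (5-Cl PA) per mM. Activity is nmol/min per ml of cells (OD600).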

Test [4] relates to Mycolicibacterium smegmatis. Nature of the test: Antimicrobial activity against Mycobacterium smegmatis mc2155 after 48 hrs by broth microdilution method. It is filed as functional. To be noted: mc2155, 48 h. On the technique in general: In broth dilution the organism is exposed to a series of concentrations in liquid medium.
Test [5] has as its target T1, Nicotinamidase/pyrazinamidase (Mycolicibacterium smegmatis). Nature of the test: Activity of PzaA in Mycobacterium smegmatis mc27036 assessed as compound turnover per ml of microbial cells after 30 mins by […] analysis. A digest of the protocol: as §2
The target is the same in test [6]. Nature of the test: Activity of PzaA in Mycobacterium smegmatis mc27032 assessed as compound turnover per ml of microbial cells after 30 mins by […] analysis. In outline:
as §2

In test [7] the test system is Mycolicibacterium smegmatis. Nature of the test: Antimicrobial activity against Mycobacterium smegmatis mc27032 harboring deltaMSMEG_1088 from Mycobacterium smegmatis mc2155 after 48 hrs by broth microdilution method. It is filed as functional. To be noted: mc27032, 48 h. In outline:
as §1

For test [8], the system named is Mycolicibacterium smegmatis. Nature of the test: Inhibition of Fatty acid synthase type 1 in Mycobacterium smegmatis mc27031 at 1500 ug/ml after 2 hrs by HPLC.
For test [9], the target named is T1, Nicotinamidase/pyrazinamidase (Mycolicibacterium smegmatis). Nature of the test: Activity of PzaA in Mycobacterium smegmatis mc27031 assessed as compound turnover per ml of microbial cells after 30 mins by […] analysis. In outline:
as §2

Test [10] concerns Mycolicibacterium smegmatis. Nature of the test: Antimicrobial activity against Mycobacterium smegmatis mc27035 harboring deltaMSMEG_1090 from Mycobacterium smegmatis mc2155 after 48 hrs by broth microdilution method. It is filed as functional. Conditions: mc27035, 48 h. In outline: as §1
The target in test [11] is T2, PYRAZINAMIDASE/NICOTINAMIDAS PNCA (PZase) (Mycobacterium tuberculosis) (UniProt Q50575).
T2 sequence (whole entry): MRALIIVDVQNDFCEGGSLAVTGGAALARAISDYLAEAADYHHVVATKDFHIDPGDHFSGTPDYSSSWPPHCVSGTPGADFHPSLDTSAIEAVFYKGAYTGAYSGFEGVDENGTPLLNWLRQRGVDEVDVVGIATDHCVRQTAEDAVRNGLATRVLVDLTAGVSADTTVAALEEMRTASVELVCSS
Nature of the test: Activity of PncA in Mycobacterium tuberculosis H37Ra assessed as compound turnover per ml of microbial cells after 30 mins by […] analysis. A digest of the protocol: as §2

Test [12] deals with T1, Nicotinamidase/pyrazinamidase (Mycolicibacterium smegmatis). Nature of the test: Activity of PzaA in Mycobacterium smegmatis mc27038 assessed as compound turnover per ml of microbial cells after 30 mins by […] analysis. In outline: as §2
The test system of test [13] is Mycolicibacterium smegmatis. Nature of the test: Antimicrobial activity against Mycobacterium smegmatis mc27036 harboring deltaMSMEG_1090 from Mycobacterium smegmatis mc22612 after 48 hrs by broth microdilution method. It is filed as functional. Conditions: mc27036, 48 h. A digest of the protocol: as §1
For test [14], the system named is Mycolicibacterium smegmatis. Nature of the test: Antimicrobial activity against Mycobacterium smegmatis mc27031 harboring MSMEG_1088::magellan4 after 48 hrs by broth microdilution method. It is filed as functional. Conditions: mc27031, 48 h. A digest of the protocol: as §1
In test [15] the target is T1, Nicotinamidase/pyrazinamidase (Mycolicibacterium smegmatis). Nature of the test: Activity of PzaA in Mycobacterium smegmatis mc27035 assessed as compound turnover per ml of microbial cells after 30 mins by […] analysis. A digest of the protocol: as §2
Test [16] relates to Mycolicibacterium smegmatis. Nature of the test: Antimicrobial activity against Mycobacterium smegmatis mc27038 harboring attBL5::Ptc::pzaAMsmeg from Mycobacterium smegmatis mc2155 after 48 hrs by broth microdilution method. It is filed as functional. To be noted: mc27038, 48 h. In outline: as §1
For test [17], the system named is Mycolicibacterium smegmatis. Nature of the test: Antimicrobial activity against 5-Cl-PZA-resistant Mycobacterium smegmatis mc27037 after 48 hrs by broth microdilution method. It is filed as functional. To be noted: mc27037, 48 h. In outline:
as §1

The target in test [18] is T1, Nicotinamidase/pyrazinamidase (Mycolicibacterium smegmatis). Nature of the test: Activity of PzaA in Mycobacterium smegmatis mc27037 assessed as compound turnover per ml of microbial cells after 30 mins by […] analysis. A digest of the protocol:
as §2

Test [19] has as its system Mycolicibacterium smegmatis. Nature of the test: Antimicrobial activity against 5-Cl PZA-resistant Mycobacterium smegmatis mc22612after 48 hrs by broth microdilution method. Conditions: mc22612, 48 h. It is filed as functional.
Test [20] has as its system Mycobacterium tuberculosis. Nature of the test: Antimicrobial activity against Mycobacterium tuberculosis H37Ra after 11 days by broth microdilution method at pH 6. In kind it is functional. To be noted: 264 h. A digest of the protocol: (§3)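 Tubercle bacilli were diluted to 10^6 CFU/ml in supplemented 7H9 containing graded PZA or 5-Cl PZA, at pH 6.0 or neutral pH 6.8. Cultures were incubated 11 days at 37°C. The MIC is the lowest concentration blocking visible growth. Integrated amidase constructs were induced with 50 ng/ml anhydrotetracycline.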

Test [21] concerns Mycobacterium tuberculosis. Nature of the test: Antimicrobial activity against Mycobacterium tuberculosis H37Ra after 11 days by broth microdilution method at pH 6.8. It is filed as functional. Conditions: 264 h. In outline:
as §3

The target of test [22] is T1, Nicotinamidase/pyrazinamidase (Mycolicibacterium smegmatis). Nature of the test: Activity of PzaA in Mycobacterium smegmatis mc2155 assessed as compound turnover per ml of microbial cells after 30 mins by […] analysis.
The subject of test [23] is Mycolicibacterium smegmatis. Nature of the test: Inhibition of Fatty acid synthase type 1 in Mycobacterium smegmatis mc2155 at 250 ug/ml after 2 hrs by HPLC.
Test [24] relates to Mycolicibacterium smegmatis. Nature of the test: Inhibition of Fatty acid synthase type 1 in Mycobacterium smegmatis mc27031 at 2.5 mg/ml after 2 hrs by HPLC. A digest of the protocol: (§4)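 FAS I activity: mid-log cells (OD600 0.5) were resuspended to OD600 0.2 in 7H9 with 0.2% dextrose and 0.05% tyloxapol, pH 5.1, plus 2.5 mg/ml PZA, for 2 h at 37°C. They were pulsed with [1-14C]acetate (1 μCi/ml) for a further 2 h. Lipids were extracted, saponified, and derivatized to p-bromophenacyl esters. 14C-palmitate was quantified by reverse-phase HPLC.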

Test [25] has as its system Mycolicibacterium smegmatis. Nature of the test: Inhibition of Fatty acid synthase type 1 in Mycobacterium smegmatis mc2155 at 2.5 mg/ml after 2 hrs by HPLC. In outline: as §4

Molecules are shown by their SMILES. In brackets after ≈: the same amount, converted by molar mass. Activity calls are given as the source filed them. Where only a bound is given, the exact number is not on record here.

One may read the MIC as the smallest concentration in the dilution series that meets the test's criterion for growth inhibition. For the compound `NC(=O)c1cnc(Cl)cn1`, the Activity in [1] came out at 32 nmol/min; in test [3], 1.2 nmol/min; in test [5], 1.2 nmol/min; in test [6] it was 65 nmol/min; in [9], 100 nmol/min; in test [11], 0.15 nmol/min. Further, the Activity stood at 34 nmol/min in test [12], 0.95 nmol/min in [15], 100 nmol/min in [18] and 0.85 nmol/min in [22]. Further, the minimal inhibitory concentration (MIC) stood at 25 µg/mL (≈ 159 µM) in test [2]; 25 µg/mL (≈ 159 µM) in test [4]; 125 µg/mL (≈ 793 µM) in test [7]; 25 µg/mL (≈ 159 µM) in test [10]; 25 µg/mL (≈ 159 µM) in test [13]; 125 µg/mL (≈ 793 µM) in test [14]. Further, the MIC was determined as 125 µg/mL (≈ 793 µM) in test [16]; 125 µg/mL (≈ 793 µM) in test [17]; 125 µg/mL (≈ 793 µM) in test [19]; 25 µg/mL (≈ 159 µM) in test [20]; 200 µg/mL (≈ 1270 µM) in test [21]. Moreover, the outcome in test [8] and in [23] was Active.

Turning to `NC(=O)c1cnccn1` [PYRAZINAMIDE], the Activity came to 32 nmol/min in test [1]; 1.2 nmol/min in test [3]; 1.2 nmol/min in test [5]; 65 nmol/min in test [6]; 100 nmol/min in test [9]; 0.23 nmol/min in [11]. Further, the Activity in [12] worked out at 34 nmol/min; in test [15], 0.95 nmol/min; in [18], 100 nmol/min; in test [22], 0.85 nmol/min. Besides, the inhibition result in [24] was “inactive”. The minimal inhibitory concentration (MIC) in test [2] is above 4000 µg/mL; in [4], above 4000 µg/mL; in test [7], 150 µg/mL (≈ 1220 µM); in [10] it was above 4000 µg/mL; in test [13], above 4000 µg/mL; in test [14], 150 µg/mL (≈ 1220 µM). Moreover, the minimum inhibitory concentration (MIC) was above 4000 µg/mL in test [16]; 150 µg/mL (≈ 1220 µM) in [17]; above 4000 µg/mL in test [19]; above 1000 µg/mL in test [20]; 62.5 µg/mL (≈ 508 µM) in test [21]. Further, the inhibition entry in test [25] is “Active”.
